# Tests used:
# [1] = Kinetic solubility of the compound at pH 7.4 incubated for 1.5 hrs under shaking condition by UV plate reader analysis; assay type: physicochemical; conditions: buffer, read-out: Kinetic_solubility
# [2] = Lipophilicity, logK of compound at pH 7.7 in presence of 80% acetonitrile by HPLC analysis; assay type: physicochemical; conditions: buffer
# [3] = test system: MV4-11; test: Antiproliferative activity against human MV4-11 cells assessed as inhibition of cell growth measured after 48 hrs by MTS assay; assay type: functional, cell-based; conditions: MV4-11, 48 h
# [4] = Aqueous solubility of the compound; assay type: physicochemical
# [5] = test system: MV4-11; test: Antiproliferative activity against human MV4-11 cells assessed as inhibition of cell growth measured after 48 hrs in presence of human serum by MTS assay; assay type: functional
# Outline: (§1)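 MV4-11 AML cells exposed to compound, with growth medium supplemented with either human serum or fetal bovine serum. Cytotoxicity IC50 was determined in each serum condition. The serum shift is the change in activity between human serum and fetal bovine serum.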
# [6] = test system: MV4-11; test: Antiproliferative activity against human MV4-11 cells assessed as inhibition of cell growth measured after 48 hrs in presence of fetal bovine serum by MTS assay; assay type: functional; outline: as §1
# [7] = test system: MV4-11; test: Antiproliferative activity against human MV4-11 cells assessed as fold decrease in cell growth measured after 48 hrs in presence of human serum by MTS assay; assay type: functional; outline: as §1
# [8] = molecular target: T1, Protein cereblon/Cyclin-dependent kinase 9 (Homo sapiens, UniProt P50750+Q96SW2); test: PROTAC activity at CRBN/CDK9 in human MOLM-13 cells assessed as induction of CDK9 degradation incubated for 6 hrs by Western blot analysis
# Target sequence in this assay (P50750 whole entry): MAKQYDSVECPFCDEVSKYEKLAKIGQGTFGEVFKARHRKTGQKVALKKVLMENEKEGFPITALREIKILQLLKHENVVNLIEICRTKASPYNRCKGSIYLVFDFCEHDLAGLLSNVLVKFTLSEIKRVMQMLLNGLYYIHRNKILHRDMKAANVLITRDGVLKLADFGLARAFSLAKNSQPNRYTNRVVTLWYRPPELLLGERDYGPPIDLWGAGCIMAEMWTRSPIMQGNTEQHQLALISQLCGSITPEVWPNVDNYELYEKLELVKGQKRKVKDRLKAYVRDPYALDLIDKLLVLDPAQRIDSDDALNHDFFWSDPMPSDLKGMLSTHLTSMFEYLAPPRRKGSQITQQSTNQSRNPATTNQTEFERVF
# Target sequence in this assay (Q96SW2 whole entry): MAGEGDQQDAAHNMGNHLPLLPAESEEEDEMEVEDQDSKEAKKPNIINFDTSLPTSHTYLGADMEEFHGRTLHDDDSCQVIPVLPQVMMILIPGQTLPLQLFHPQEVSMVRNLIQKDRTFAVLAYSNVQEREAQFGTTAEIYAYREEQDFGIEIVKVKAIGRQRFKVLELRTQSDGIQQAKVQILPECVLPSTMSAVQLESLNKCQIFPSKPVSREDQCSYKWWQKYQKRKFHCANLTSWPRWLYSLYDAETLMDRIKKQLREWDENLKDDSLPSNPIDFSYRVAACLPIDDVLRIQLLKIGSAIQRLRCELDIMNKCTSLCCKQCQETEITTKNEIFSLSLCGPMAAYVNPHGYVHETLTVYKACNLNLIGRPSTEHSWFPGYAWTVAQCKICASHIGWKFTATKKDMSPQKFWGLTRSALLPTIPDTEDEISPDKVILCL
# [9] = molecular target: T1, Protein cereblon/Cyclin-dependent kinase 9; test: PROTAC activity at CRBN/CDK9 in human MOLM-13 cells assessed as induction of CDK9 degradation by measuring maximal efficacy at 0.01 to 5 uM incubated for 6 hrs by Western blot analysis relative to control; conditions: dose 0.01-5 µM
# Target sequence in this assay (P50750 whole entry, looked up): as the sequence (P50750 whole entry) above
# Target sequence in this assay (Q96SW2 whole entry, looked up): as the sequence (Q96SW2 whole entry) above
compound,measurement,setting,value
O=C1CCC(N2C(=O)c3cccc(OCCCCCCCCn4cc(CCN5CCC(NC(=O)c6n[nH]cc6NC(=O)c6c(Cl)cccc6Cl)CC5)nn4)c3C2=O)C(=O)N1 (configuration not stated),solubility kinetic at 1.5 h,[1],5.65 µM
same,log K,[2],0.146
same,IC50,[3]; read-out: IC50,0.05 µM
same,IC50,[3]; read-out: pIC50 (converted),0.0501 µM
same,solubility,[4],5.65 µM
same,EC,[5],881.9 nM
same,EC,[6],46.9 nM
same,fold change (FC),[7],20
same,DC50,[8],0.06 µM
same,Emax,[9],88.3%
O=C1CCC(N2C(=O)c3cccc(OCCCCn4cc(CCCCN5CCC(NC(=O)c6n[nH]cc6NC(=O)c6c(Cl)cccc6Cl)CC5)nn4)c3C2=O)C(=O)N1 (configuration not stated),solubility kinetic at 1.5 h,[1],40.9 µM
same,log K,[2],0.084
same,IC50,[3]; read-out: IC50,0.19 µM
same,IC50,[3]; read-out: pIC50 (converted),0.2 µM
same,solubility,[4],≥ 40 µM
same,EC,[5],69.3 nM
same,EC,[6],190.1 nM
same,fold change (FC),[7],3
same,DC50,[8],0.07 µM
same,Emax,[9],79.1%
O=C1CCC(N2C(=O)c3cccc(OCCCCCCCn4cc(CCCCCN5CCC(NC(=O)c6n[nH]cc6NC(=O)c6c(Cl)cccc6Cl)CC5)nn4)c3C2=O)C(=O)N1 (configuration not stated),solubility kinetic at 1.5 h,[1],5.46 µM
same,log K,[2],0.14
same,IC50,[3]; read-out: IC50,0.05 µM
same,IC50,[3]; read-out: pIC50 (converted),0.0501 µM
same,DC50,[8],0.1 µM
same,Emax,[9],70.1%
O=C1CCC(N2C(=O)c3cccc(OCCCCCCCn4cc(CCCCCCCN5CCC(NC(=O)c6n[nH]cc6NC(=O)c6c(Cl)cccc6Cl)CC5)nn4)c3C2=O)C(=O)N1 (configuration not stated),solubility kinetic at 1.5 h,[1],4.7 µM
same,log K,[2],0.176
same,IC50,[3]; read-out: IC50,0.06 µM
same,IC50,[3]; read-out: pIC50 (converted),0.0631 µM
same,DC50,[8],0.06 µM
same,Emax,[9],78%
O=C(NC1CCNCC1)c1n[nH]cc1NC(=O)c1c(Cl)cccc1Cl [AT-7519],solubility kinetic at 1.5 h,[1],512 µM
same,log K,[2],0.134
same,IC50,[3]; read-out: IC50,0.12 µM
same,IC50,[3]; read-out: pIC50 (converted),0.126 µM
O=C1CCC(N2C(=O)c3cccc(OCCCCCCCCn4cc(CCCCCCN5CCC(NC(=O)c6n[nH]cc6NC(=O)c6c(Cl)cccc6Cl)CC5)nn4)c3C2=O)C(=O)N1 (configuration not stated),solubility kinetic at 1.5 h,[1],2.38 µM
same,log K,[2],0.184
same,IC50,[3]; read-out: IC50,0.07 µM
same,IC50,[3]; read-out: pIC50 (converted),0.0794 µM
same,DC50,[8],0.07 µM
same,Emax,[9],86.2%
O=C1CCC(N2C(=O)c3cccc(OCCCCn4cc(CCCCCCCCCCN5CCC(NC(=O)c6n[nH]cc6NC(=O)c6c(Cl)cccc6Cl)CC5)nn4)c3C2=O)C(=O)N1 (configuration not stated),solubility kinetic at 1.5 h,[1],3.42 µM
same,log K,[2],0.197
same,IC50,[3]; read-out: IC50,0.01 µM
same,IC50,[3]; read-out: pIC50 (converted),0.00794 µM
same,EC,[5],28.6 nM
same,EC,[6],8.8 nM
same,fold change (FC),[7],3
same,DC50,[8],0.04 µM
same,Emax,[9],88.6%
O=C1CCC(N2C(=O)c3cccc(OCCCCn4cc(CCCCCN5CCC(NC(=O)c6n[nH]cc6NC(=O)c6c(Cl)cccc6Cl)CC5)nn4)c3C2=O)C(=O)N1 (configuration not stated),solubility kinetic at 1.5 h,[1],31.3 µM
same,log K,[2],0.106
same,IC50,[3]; read-out: IC50,0.19 µM
same,IC50,[3]; read-out: pIC50 (converted),0.2 µM
same,DC50,[8],0.4 µM
same,Emax,[9],58.6%
O=C1CCC(N2C(=O)c3cccc(OCCCCn4cc(CCCCCCN5CCC(NC(=O)c6n[nH]cc6NC(=O)c6c(Cl)cccc6Cl)CC5)nn4)c3C2=O)C(=O)N1 (configuration not stated),solubility kinetic at 1.5 h,[1],12.9 µM
same,log K,[2],0.116
same,IC50,[3]; read-out: IC50,0.07 µM
same,IC50,[3]; read-out: pIC50 (converted),0.0794 µM
same,solubility,[4],12.9 µM
same,DC50,[8],0.1 µM
same,Emax,[9],75.3%
O=C1CCC(N2C(=O)c3cccc(OCCCCCn4cc(CCCCN5CCC(NC(=O)c6n[nH]cc6NC(=O)c6c(Cl)cccc6Cl)CC5)nn4)c3C2=O)C(=O)N1 (configuration not stated),solubility kinetic at 1.5 h,[1],12.4 µM
same,log K,[2],0.1
same,IC50,[3]; read-out: IC50,0.24 µM
same,IC50,[3]; read-out: pIC50 (converted),0.251 µM
same,DC50,[8],0.13 µM
same,Emax,[9],67.5%
O=C1CCC(N2C(=O)c3cccc(OCCCCCn4cc(CCCCCN5CCC(NC(=O)c6n[nH]cc6NC(=O)c6c(Cl)cccc6Cl)CC5)nn4)c3C2=O)C(=O)N1 (configuration not stated),solubility kinetic at 1.5 h,[1],13.2 µM
same,log K,[2],0.112
same,IC50,[3]; read-out: IC50,0.13 µM
same,IC50,[3]; read-out: pIC50 (converted),0.126 µM
same,solubility,[4],13.2 µM
same,DC50,[8],0.95 µM
same,Emax,[9],68.5%

# Reference: ChEMBL document CHEMBL5325481, “Examination of the Impact of Triazole Position within Linkers on Solubility and Lipophilicity of a CDK9 Degrader Series” (ACS Med Chem Lett, 2023)
